Laboratory results from ChEMBL document CHEMBL5331087, “Targeted AURKA degradation: Towards new therapeutic agents for neuroblastoma” (Eur J Med Chem, 2023).
Blank lines part the entries; values can stand above or below the molecule they belong to. Active and inactive are the calls of the source. The rule behind the calls is not given here.

Legend:
[1] = target: T1, Protein cereblon/Aurora kinase A (Homo sapiens) (UniProt O14965+Q96SW2); experiment: PROTAC activity at AURKA/CRBN in human NGP cells assessed as AURKA degradation at 10 to 1000 nM measured for 24 hrs by Western blot analysis relative to control; type: cell-based; settings: dose 10-1000 nM
T1 sequence (Q96SW2 whole entry, looked up, one chain of several): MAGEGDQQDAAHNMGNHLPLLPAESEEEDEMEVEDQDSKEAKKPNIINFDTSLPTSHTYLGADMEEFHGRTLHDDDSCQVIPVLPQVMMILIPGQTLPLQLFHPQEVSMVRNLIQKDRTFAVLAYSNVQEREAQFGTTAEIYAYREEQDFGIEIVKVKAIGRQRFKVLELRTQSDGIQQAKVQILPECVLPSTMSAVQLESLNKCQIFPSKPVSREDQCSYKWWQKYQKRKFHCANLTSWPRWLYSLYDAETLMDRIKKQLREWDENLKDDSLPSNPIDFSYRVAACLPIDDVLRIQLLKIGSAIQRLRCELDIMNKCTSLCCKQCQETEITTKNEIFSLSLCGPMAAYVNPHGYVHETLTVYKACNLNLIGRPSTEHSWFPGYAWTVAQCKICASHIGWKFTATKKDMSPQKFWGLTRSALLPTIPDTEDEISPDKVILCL
Outline: (§1)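 NGP cells were seeded at about 2×10^6 per flask, adhered for 48 h, and were then treated for 24 h with DMSO matched. Lysis was in RIPA with protease/phosphatase inhibitors. AURKA was quantified by capillary Simple Western with peak areas normalised to vinculin. Fold change is relative to DMSO (mean ± SD, n = 3).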

[2] = Antiproliferative activity against human NGP cells assessed as reduction in cell viability incubated for 48 hrs; type: functional, cell-based
Outline: (§2)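 Cells were grown in RPMI 1640 with 10% FCS and 2 mM L-glutamine. Seeding was 4500 cells/well for NGP, IMR-32 and N206, and 2100 cells/well for SK-N-AS, with adherence overnight. Compound was dispensed over a concentration range in triplicate. Confluence was imaged live for 48 h and normalised to the DMSO control. Absolute IC50 came from a four-parameter variable-slope fit (n = 4).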

SK-N-AS [3] = experiment: Antiproliferative activity against human SK-N-AS cells assessed as reduction in cell viability incubated for 48 hrs relative to control; type: functional
Outline: (§3)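 Cells grown in RPMI 1640 with 10% fetal calf serum, 2 mM L-glutamine and penicillin/streptomycin at 37 °C, 5% CO2. Seeded at 4500 (IMR-32) or 2100 (SK-N-AS) cells/well in 384-well plates and left to adhere overnight. Concentration range dispensed in triplicate. Confluence tracked by IncuCyte live-cell imaging, and 48h values normalized to DMSO. Absolute IC50 taken from a four-parameter variable-slope fit (n = 4).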

IMR-32 [4] = experiment: Antiproliferative activity against human IMR-32 cells assessed as reduction in cell viability incubated for 48 hrs relative to control; type: functional; outline: as §3
N206 = experiment: Antiproliferative activity against human N206 cells assessed as reduction in cell viability incubated for 48 hrs relative to control; type: functional
[5] = Growth inhibition of patient derived NB067 Neuroblastoma organoid assessed as reduction in viability […] by CellTiter Glo 3D assay; type: functional, tissue-based; settings: Homo sapiens
Outline: (§4)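 Patient-derived organoids were dissociated to single cells with Accutase and seeded in NB organoid medium at 5000 (000GKX), 20000 (NB059), 5000 (NB067) or 3000 (NB139) cells/well. Compound was added after 24 h over a concentration range in triplicate, with DMSO matched. Incubation was 120 h at 37 °C and 5% CO2. Viability was read by CellTiter-Glo 3D, and absolute IC50 derived (n = 1).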

[6] = Growth inhibition of patient derived NB059 Neuroblastoma organoid assessed as reduction in viability incubated for 48 hrs by CellTiter Glo 3D assay; type: functional, tissue-based, Homo sapiens; settings: in the assay text read “120 hrs” for “48 hrs”; outline: as §4
[7] = target: T1, Protein cereblon/Aurora kinase A (Homo sapiens); experiment: PROTAC activity at AURKA/CRBN in human NGP cells assessed as AURKA degradation at 10 to 1000 nM measured for 24 hrs by immunoblotting analysis; type: cell-based; settings: dose 10-1000 nM; outline: as §1
Homo sapiens [8] = species: Homo sapiens; experiment: Growth inhibition of patient derived NB059 Neuroblastoma organoid assessed as reduction in viability incubated for […] by CellTiter Glo 3D assay relative to control; type: functional
SK-N-AS [9] = experiment: Antiproliferative activity against human SK-N-AS cells assessed as reduction in cell viability incubated for 48 hrs; type: functional, cell-based; settings: sk-n-as; outline: as §2
IMR-32 [10] = experiment: Antiproliferative activity against human IMR-32 cells assessed as reduction in cell viability incubated for 48 hrs; type: functional, cell-based; settings: IMR-32, 48 h; outline: as §2
Homo sapiens [11] = species: Homo sapiens; experiment: Growth inhibition of patient derived 000GKX Neuroblastoma organoid assessed as reduction in viability incubated for […] by CellTiter Glo 3D assay relative to control; type: functional
NGP = experiment: Antiproliferative activity against human NGP cells assessed as reduction in cell viability incubated for 48 hrs relative to control; type: functional
[12] = target: T2, N-myc proto-oncogene protein (Homo sapiens) (UniProt P04198); experiment: Induction of MYCN degradation in human NGP cells at 500 nM measured upto 72 hrs by Western blot analysis; type: cell-based
T2 sequence (whole entry): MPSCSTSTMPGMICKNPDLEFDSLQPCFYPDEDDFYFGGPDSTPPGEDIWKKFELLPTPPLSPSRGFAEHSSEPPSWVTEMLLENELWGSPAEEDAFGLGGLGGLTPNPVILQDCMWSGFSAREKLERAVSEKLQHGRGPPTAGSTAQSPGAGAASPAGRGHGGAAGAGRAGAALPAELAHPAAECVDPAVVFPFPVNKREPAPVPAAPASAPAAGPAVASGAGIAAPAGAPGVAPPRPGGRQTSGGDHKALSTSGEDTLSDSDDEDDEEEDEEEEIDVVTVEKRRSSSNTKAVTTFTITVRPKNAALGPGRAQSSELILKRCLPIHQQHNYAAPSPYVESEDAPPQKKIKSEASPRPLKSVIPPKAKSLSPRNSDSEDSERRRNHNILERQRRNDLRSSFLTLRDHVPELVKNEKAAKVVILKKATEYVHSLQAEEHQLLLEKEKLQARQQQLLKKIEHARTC
Outline: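 NGP cells were treated with 500 nM compound and harvested at 0, 1, 3, 6, 24, 48 and 72 h. RIPA lysates (35 µg) were run on 10% SDS-PAGE and blotted to nitrocellulose. AURKA and MYCN were probed with vinculin as loading control and quantified by densitometry. Values are percent remaining relative to the DMSO control at each timepoint (n = 3).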

Homo sapiens [13] = species: Homo sapiens; experiment: Growth inhibition of patient derived NB139 Neuroblastoma organoid assessed as reduction in viability incubated for […] by CellTiter Glo 3D assay relative to control; type: functional
Homo sapiens [14] = species: Homo sapiens; experiment: Growth inhibition of patient derived NB067 Neuroblastoma organoid assessed as reduction in viability incubated for […] by CellTiter Glo 3D assay relative to control; type: functional
[15] = Growth inhibition of patient derived 000GKX Neuroblastoma organoid assessed as reduction in viability […] by CellTiter Glo 3D assay; type: functional, tissue-based, Homo sapiens; settings: Homo sapiens, Neuroblastoma organoid; read-out: IC50; outline: as §4
[16] = Antiproliferative activity against human N206 cells assessed as reduction in cell viability incubated for 48 hrs; type: functional, cell-based; outline: as §2
[17] = Growth inhibition of patient derived NB139 Neuroblastoma organoid assessed as reduction in viability […] by CellTiter Glo 3D assay; type: functional, tissue-based; settings: Homo sapiens; outline: as §4
[18] = target: T1, Protein cereblon/Aurora kinase A (Homo sapiens); experiment: PROTAC activity at AURKA/CRBN in human NGP cells assessed as AURKA degradation measured for 24 hrs by Western blot analysis; type: cell-based; settings: dose 10-1000 nM
Aurora kinase A = target: T3, Aurora kinase A (Homo sapiens, UniProt O14965); experiment: Induction of AURKA degradation (unknown origin) measured for 6 hrs
T3 sequence (O14965 whole entry): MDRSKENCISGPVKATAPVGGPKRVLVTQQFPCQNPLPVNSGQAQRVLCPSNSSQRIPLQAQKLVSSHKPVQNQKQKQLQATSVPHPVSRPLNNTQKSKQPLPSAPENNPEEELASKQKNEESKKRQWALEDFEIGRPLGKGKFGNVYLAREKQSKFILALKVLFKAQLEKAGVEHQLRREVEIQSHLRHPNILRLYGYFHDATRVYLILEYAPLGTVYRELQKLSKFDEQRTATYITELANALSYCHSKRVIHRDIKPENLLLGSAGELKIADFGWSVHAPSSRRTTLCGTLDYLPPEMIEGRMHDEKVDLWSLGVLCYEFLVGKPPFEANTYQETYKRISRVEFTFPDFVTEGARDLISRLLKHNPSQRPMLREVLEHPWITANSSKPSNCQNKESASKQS

[19] = target: T4, Aurora kinase A (Homo sapiens) (UniProt O14965); experiment: Induction of AURKA degradation (unknown origin) measured for 6 hrs relative to control
T4 sequence (whole entry): T3 sequence (O14965 whole entry)

[20] = target: T1, Protein cereblon/Aurora kinase A (Homo sapiens); experiment: PROTAC activity at AURKA/CRBN in human NGP cells assessed as reduction in AURKA level at 100 nM measured for 24 hrs by Western blot analysis relative to control; type: cell-based; design: scale not given: the % may be the effect or the level left; outline: as §1
[21] = target: T1, Protein cereblon/Aurora kinase A (Homo sapiens); experiment: PROTAC activity at AURKA/CRBN in human NGP cells assessed as AURKA degradation at 1000 nM measured for 24 hrs by Western blot analysis relative to control; type: cell-based; outline: as §1
[22] = target: T1, Protein cereblon/Aurora kinase A (Homo sapiens); experiment: PROTAC activity at AURKA/CRBN in human NGP cells assessed as reduction in AURKA level at 10 nM measured for 24 hrs by Western blot analysis relative to control; type: cell-based; design: scale not given: the % may be the effect or the level left; outline: as §1
[23] = target: T1, Protein cereblon/Aurora kinase A (Homo sapiens); experiment: PROTAC activity at AURKA/CRBN in human NGP cells assessed as downregulation of AURKA level at 10 to 1000 nM measured for 24 hrs by Western blot analysis; type: cell-based; settings: dose 10-1000 nM; outline: as §1
[24] = target: T1, Protein cereblon/Aurora kinase A (Homo sapiens); experiment: PROTAC activity at AURKA/CRBN in human NGP cells assessed as AURKA degradation at 0.1 to 1000 nM measured for 24 hrs by Western blot analysis relative to control; type: cell-based; settings: dose 0.1-1000 nM; outline: as §1
[25] = target: T1, Protein cereblon/Aurora kinase A (Homo sapiens); experiment: PROTAC activity at AURKA/CRBN in human NGP cells assessed as AURKA degradation at 10 nM measured for 24 hrs by Western blot analysis relative to control; type: cell-based; outline: as §1

Structure (SMILES): O=C(O)[C@]1(Cc2cccc(Nc3nccs3)n2)CC[C@@H](Oc2cccc(Cl)c2F)CC1 [MK-5108]
Emax (SK-N-AS [3]): 58.5%
Emax (IMR-32 [4]): 20.4%
Emax (N206): 53.2%
IC50 [5]: 0.0753 µM
IC50 [6]: Not Active
Activity [7]: inactive
Emax (Homo sapiens [8]): 75.9%
IC50 (SK-N-AS [9]): Not Active
IC50 (IMR-32 [10]): 0.199 µM
Emax (Homo sapiens [11]): 59.5%
Emax (NGP): 32.9%
Activity [12]: Active
Emax (Homo sapiens [13]): 44.1%
IC50 [2]: 0.362 µM
Emax (Homo sapiens [14]): 14.2%
IC50 [15]: 0.483 µM
IC50 [16]: Not Active
IC50 [17]: 0.9 µM

Structure (SMILES): O=C1CCC(N2C(=O)c3cccc(OCCOCCOCCNC(=O)[C@]4(Cc5cccc(Nc6nccs6)n5)CC[C@@H](Oc5cccc(Cl)c5F)CC4)c3C2=O)C(=O)N1 (stereo partly drawn)
Activity [18]: Active
Emax [1]: 85%
IC50 [2]: 0.0808 µM

Structure (SMILES): O=C(COc1cccc2c1C(=O)N(C1CCC(=O)NC1=O)C2=O)NCCOCCOCCOCCNC(=O)[C@]1(Cc2cccc(Nc3nccs3)n2)CC[C@@H](Oc2cccc(Cl)c2F)CC1 (stereo partly drawn)
DC50 (Aurora kinase A): 0.003 µM
Emax [19]: 82%
IC50 [2]: 0.102 µM

Structure (SMILES): O=C1CCC(N2C(=O)c3cccc(OCCOCCOCCOCCOCCNC(=O)[C@]4(Cc5cccc(Nc6nccs6)n5)CC[C@@H](Oc5cccc(Cl)c5F)CC4)c3C2=O)C(=O)N1 (stereo partly drawn)
Activity [18]: Active
Emax [1]: 85%
IC50 [2]: 0.0509 µM

Structure (SMILES): CN1C(=O)CCC(N2C(=O)c3cccc(OCCOCCOCCOCCNC(=O)[C@]4(Cc5cccc(Nc6nccs6)n5)CC[C@@H](Oc5cccc(Cl)c5F)CC4)c3C2=O)C1=O (stereo partly drawn)
Activity [23]: inactive
IC50 [2]: 1.1 µM

Structure (SMILES): COc1cc(Nc2ncc3c(n2)-c2ccc(Cl)cc2C(c2c(F)cccc2OC)=NC3)ccc1C(=O)NCCOCCOCCNC(=O)COc1cccc2c1C(=O)N(C1CCC(=O)NC1=O)C2=O (stereo not drawn)
Emax [24]: 73%
IC50 [2]: 0.877 µM

Structure (SMILES): O=C1CCC(N2C(=O)c3ccc(OCCOCCOCCOCCOCCNC(=O)[C@]4(Cc5cccc(Nc6nccs6)n5)CC[C@@H](Oc5cccc(Cl)c5F)CC4)cc3C2=O)C(=O)N1 (stereo partly drawn)
Emax [25]: 85%
Emax [1]: 85%
IC50 [2]: 0.034 µM

Structure (SMILES): O=C(COc1cccc2c1C(=O)N(C1CCC(=O)NC1=O)C2=O)NCCOCCOCCNC(=O)[C@]1(Cc2cccc(Nc3nccs3)n2)CC[C@@H](Oc2cccc(Cl)c2F)CC1 (stereo partly drawn)
Activity [18]: Active
IC50 [2]: 0.0833 µM

Now from value to molecule, other results behind:

Emax [1]: 85%
Structure (SMILES): O=C1CCC(N2C(=O)c3ccc(OCCOCCOCCNC(=O)[C@]4(Cc5cccc(Nc6nccs6)n5)CC[C@@H](Oc5cccc(Cl)c5F)CC4)cc3C2=O)C(=O)N1 (stereo partly drawn)
IC50 [2]: 0.0699 µM

Activity [20]: 17%
Activity [21]: Active
Activity [22]: 45%
Structure (SMILES): O=C1CCC(N2C(=O)c3ccc(OCCOCCNC(=O)[C@]4(Cc5cccc(Nc6nccs6)n5)CC[C@@H](Oc5cccc(Cl)c5F)CC4)cc3C2=O)C(=O)N1 (stereo partly drawn)
IC50 [2]: 0.0633 µM

Emax [25]: 85%
Emax [1]: 85%
Structure (SMILES): O=C1CCC(N2C(=O)c3ccc(OCCOCCOCCOCCNC(=O)[C@]4(Cc5cccc(Nc6nccs6)n5)CC[C@@H](Oc5cccc(Cl)c5F)CC4)cc3C2=O)C(=O)N1 (stereo partly drawn)
IC50 [2]: 0.0401 µM

Activity [18]: inactive
Activity [1]: inactive
Structure (SMILES): O=C1CCC(N2C(=O)c3cccc(OCCOCCNC(=O)[C@]4(Cc5cccc(Nc6nccs6)n5)CC[C@@H](Oc5cccc(Cl)c5F)CC4)c3C2=O)C(=O)N1 (stereo partly drawn)
IC50 [2]: 1.31 µM
